Reference: ChEMBL document CHEMBL4177603 (Bioorg Med Chem Lett, 2017)

Columns and labels:
[1] = Volume of distribution at steady state in iv dosed mouse; format: ADME, organism-based; conditions: in vivo, read-out: Vdss
[2] = target: Histamine H1 receptor (Homo sapiens) (UniProt P35367); assay: Displacement of [3H]pyrilamine from recombinant human H1 receptor at 10 uM after 60 mins by scintillation counting method
[3] = target: High affinity choline transporter 1 (Homo sapiens, UniProt Q9GZV3); assay: Displacement of [3H]hemicholinium-3 from recombinant human choline transporter after 60 mins by scintillation counting method
monoamine oxidase = monoamine oxidase (Homo sapiens, UniProt P21397+P27338); assay: Inhibition of monoamine oxidase (unknown origin) at 10 uM relative to control; format: protein assay
Homo sapiens [4] = species on record: Homo sapiens; assay: Displacement of [125I]alpha-bungarotoxin from human muscle type nAChR at 10 uM after 120 mins by scintillation counting method
[5] = target: Muscarinic acetylcholine receptor M3 (Homo sapiens) (UniProt P20309); assay: Antagonist activity at human M3 receptor expressed in CHOK1 cells assessed as inhibition of acetylcholine-induced calcium flux at 10 uM by fluorimetric method relative to control; format: functional, cell-based
[6] = target: Endothelin-1 receptor (Homo sapiens) (UniProt P25101); assay: Agonist activity at human ETA receptor expressed in SK-N-MC cells assessed as increase in calcium flux at 10 uM by fluorimetric method relative to control; format: functional, cell-based
[7] = Inhibition of cynomolgus monkey Nav1.7 expressed in HEK cells by automated patchXpress electrophysiology method; format: cell-based; conditions: Macaca fascicularis, HEK293
Rattus norvegicus [8] = species on record: Rattus norvegicus; assay: Displacement of [3H]GABA from rat brain GABA transporter at 10 uM after 30 mins by scintillation counting method
Rattus norvegicus [9] = species on record: Rattus norvegicus; assay: Displacement of [3H]diltiazem from L-type calcium channel diltiazem binding site in rat brain at 10 uM after 120 mins by scintillation counting method
[10] = Protein binding in dog plasma assessed as fraction unbound at 2 uM; format: ADME, cell-free, Canis lupus familiaris
Cytochrome P450 2D6 = Cytochrome P450 2D6 (Homo sapiens, UniProt P10635); assay: Inhibition of CYP2D6 (unknown origin); format: ADME
[11] = target: Sodium-dependent dopamine transporter (Homo sapiens, UniProt Q01959); assay: Displacement of [3H]BTCP from recombinant human dopamine transporter at 10 uM after 120 mins by scintillation counting method
[12] = Lipophilicity, log D of the compound at pH 7.4; format: physicochemical; conditions: buffer
[13] = target: Androgen receptor (Homo sapiens) (UniProt P10275); assay: Displacement of [3H]methyltrienolone from human androgen receptor at 10 uM after 1440 mins by scintillation counting method
[14] = target: Cannabinoid receptor 1 (Homo sapiens) (UniProt P21554); assay: Displacement of [3H]CP 55940 from recombinant human CB1 receptor at 10 uM after 120 mins by scintillation counting method
[15] = Intrinsic clearance in dog hepatocytes assessed per million cells; format: ADME, cell-based, Canis lupus familiaris, Hepatocyte; conditions: read-out: CLH
[16] = target: Sodium channel protein type 2 subunit alpha (Homo sapiens, UniProt Q99250); assay: Inhibition of human Nav1.2 expressed in HEK cells by patch clamp electrophysiology method; format: cell-based
Rattus norvegicus [17] = species on record: Rattus norvegicus; assay: Displacement of [3H]AMPA from rat brain AMPA receptor at 10 uM after 60 mins by scintillation counting method
[18] = target: Glucocorticoid receptor (Homo sapiens) (UniProt P04150); assay: Displacement of [3H]dexamethasone from human glucocorticoid receptor at 10 uM after 360 mins by scintillation counting method
[19] = Protein binding in human plasma assessed as fraction unbound; format: ADME, cell-free
[20] = target: Sodium channel protein type 3 subunit alpha (Homo sapiens, UniProt Q9NY46); assay: Inhibition of human Nav1.3 expressed in HEK cells by patch clamp electrophysiology method; format: cell-based
[21] = target: Histamine H1 receptor (Homo sapiens) (UniProt P35367); assay: Antagonist activity at human H1 receptor expressed in HEK293 cells assessed as inhibition of histamine-induced calcium flux at 10 uM by fluorimetric method relative to control; format: functional, cell-based
[22] = target: Cannabinoid receptor 1 (Homo sapiens) (UniProt P21554); assay: Antagonist activity at recombinant human CB1 receptor expressed in CHOK1 cells assessed as inhibition of CP 55940-induced cAMP accumulation at 10 uM after 20 mins by HTRF assay relative to control; format: functional, cell-based
[23] = Renal clearance in rat at 0.3 mg/kg, iv via infusion for 1 hr; format: ADME, organism-based, Kidney; conditions: in vivo
[24] = target: Delta-type opioid receptor (Homo sapiens) (UniProt P41143); assay: Agonist activity at human DOR expressed in Chem1 cells assessed as increase in calcium flux at 10 uM by fluorimetric method relative to control; format: functional, cell-based
[25] = target: Sodium-dependent noradrenaline transporter (Homo sapiens, UniProt P23975); assay: Displacement of [3H]nisoxetine from recombinant human norepinephrine transporter at 10 uM after 120 min by scintillation counting method
[26] = target: Sodium channel protein type 8 subunit alpha (Homo sapiens, UniProt Q9UQD0); assay: Inhibition of human Nav1.6 expressed in HEK cells by patch clamp electrophysiology method; format: cell-based
[27] = Protein binding in rat plasma assessed as fraction unbound; format: ADME, cell-free
[28] = target: Sodium channel protein type 4 subunit alpha (Homo sapiens, UniProt P35499); assay: Inhibition of human Nav1.4 expressed in HEK cells by patch clamp electrophysiology method; format: cell-based
[29] = Clearance in dog blood at 0.3 mg/kg, iv via infusion for 0.5 hrs; format: ADME, organism-based, Canis lupus familiaris; conditions: whole blood
In short: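 Blood clearance was calculated from the measured plasma clearance and the measured blood:plasma ratio.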

Homo sapiens [30] = species on record: Homo sapiens; assay: Inhibition of sodium channel site2 (unknown origin) at 10 uM by radioligand binding assay relative to control
[31] = target: Tyrosine-protein kinase Lck (Homo sapiens) (UniProt P06239); assay: Inhibition of recombinant human LCK at 10 uM using Ulight-Poly GAT[EAY(1:1:1)]n as substrate after 10 mins by LANCE assay
[32] = target: T1, Muscarinic acetylcholine receptor M1 (Homo sapiens) (UniProt P11229); assay: Displacement of [3H]pirenzepine from recombinant human M1 receptor at 10 uM after 60 mins by scintillation counting method
T1 sequence (whole entry): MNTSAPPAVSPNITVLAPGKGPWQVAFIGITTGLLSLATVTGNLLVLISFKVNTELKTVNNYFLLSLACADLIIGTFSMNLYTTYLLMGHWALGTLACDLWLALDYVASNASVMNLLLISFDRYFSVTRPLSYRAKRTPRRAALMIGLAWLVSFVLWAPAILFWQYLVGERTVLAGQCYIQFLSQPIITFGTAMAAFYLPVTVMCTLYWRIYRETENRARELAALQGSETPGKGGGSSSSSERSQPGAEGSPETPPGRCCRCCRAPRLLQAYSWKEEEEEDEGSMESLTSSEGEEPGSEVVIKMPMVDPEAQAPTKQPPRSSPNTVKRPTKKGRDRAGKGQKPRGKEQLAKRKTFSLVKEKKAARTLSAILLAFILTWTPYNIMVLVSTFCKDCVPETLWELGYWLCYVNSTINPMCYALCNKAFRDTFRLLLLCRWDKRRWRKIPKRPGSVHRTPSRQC

[33] = target: D(2) dopamine receptor (Homo sapiens) (UniProt P14416); assay: Antagonist activity at recombinant human D2S receptor expressed in HEK293 cells assessed as inhibition of dopamine-induced cell impedance at 10 uM by cellular dielectric spectroscopic method relative to control; format: cell-based
[34] = Intrinsic clearance in dog liver microsomes; format: ADME, Canis lupus familiaris, microsome; conditions: read-out: CLH

Chain of Cannabinoid receptor 1 (Homo sapiens) (P21554 whole entry, the tested form may be a part): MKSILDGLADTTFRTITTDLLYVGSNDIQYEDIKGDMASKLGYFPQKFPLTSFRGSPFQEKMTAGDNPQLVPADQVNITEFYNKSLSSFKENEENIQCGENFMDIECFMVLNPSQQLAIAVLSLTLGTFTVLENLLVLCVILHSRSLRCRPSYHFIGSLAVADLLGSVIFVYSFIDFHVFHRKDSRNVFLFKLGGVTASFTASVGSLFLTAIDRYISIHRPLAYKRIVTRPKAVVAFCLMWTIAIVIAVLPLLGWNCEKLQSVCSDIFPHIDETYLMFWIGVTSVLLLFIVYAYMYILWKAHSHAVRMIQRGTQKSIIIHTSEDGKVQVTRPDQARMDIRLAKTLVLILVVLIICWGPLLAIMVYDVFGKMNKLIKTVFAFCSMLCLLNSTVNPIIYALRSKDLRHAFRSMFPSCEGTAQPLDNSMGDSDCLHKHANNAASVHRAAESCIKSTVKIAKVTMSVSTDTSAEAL
Chain of High affinity choline transporter 1 (Q9GZV3 whole entry): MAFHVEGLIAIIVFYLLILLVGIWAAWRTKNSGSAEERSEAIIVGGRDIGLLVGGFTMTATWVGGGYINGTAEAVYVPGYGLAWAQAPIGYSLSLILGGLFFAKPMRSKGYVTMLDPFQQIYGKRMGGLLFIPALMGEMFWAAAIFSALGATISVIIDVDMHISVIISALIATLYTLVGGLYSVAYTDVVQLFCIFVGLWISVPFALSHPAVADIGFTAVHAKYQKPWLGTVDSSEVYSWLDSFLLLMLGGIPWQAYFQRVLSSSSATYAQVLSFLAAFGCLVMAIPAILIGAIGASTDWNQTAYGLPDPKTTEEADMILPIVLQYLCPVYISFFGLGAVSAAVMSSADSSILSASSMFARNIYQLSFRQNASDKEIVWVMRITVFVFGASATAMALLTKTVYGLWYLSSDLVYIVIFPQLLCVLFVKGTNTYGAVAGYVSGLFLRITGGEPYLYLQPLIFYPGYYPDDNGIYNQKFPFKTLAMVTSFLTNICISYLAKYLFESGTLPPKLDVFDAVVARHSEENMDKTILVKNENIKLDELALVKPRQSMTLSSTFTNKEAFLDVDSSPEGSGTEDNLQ
Chain of Histamine H1 receptor (Homo sapiens) (P35367 whole entry): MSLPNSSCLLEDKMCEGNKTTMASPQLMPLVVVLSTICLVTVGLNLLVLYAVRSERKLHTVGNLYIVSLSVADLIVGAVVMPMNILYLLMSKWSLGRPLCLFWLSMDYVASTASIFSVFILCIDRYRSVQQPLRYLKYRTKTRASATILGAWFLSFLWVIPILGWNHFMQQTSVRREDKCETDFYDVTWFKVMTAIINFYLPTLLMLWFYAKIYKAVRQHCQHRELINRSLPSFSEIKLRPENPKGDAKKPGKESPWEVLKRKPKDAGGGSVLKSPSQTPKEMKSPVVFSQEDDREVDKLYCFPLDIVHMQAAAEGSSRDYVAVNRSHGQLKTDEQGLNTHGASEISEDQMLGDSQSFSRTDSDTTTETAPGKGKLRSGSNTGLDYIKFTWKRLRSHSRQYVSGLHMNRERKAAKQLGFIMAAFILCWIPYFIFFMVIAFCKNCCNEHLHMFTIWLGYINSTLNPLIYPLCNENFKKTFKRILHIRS
Chain of Sodium channel protein type 4 subunit alpha (P35499 whole entry, the tested form may be a part): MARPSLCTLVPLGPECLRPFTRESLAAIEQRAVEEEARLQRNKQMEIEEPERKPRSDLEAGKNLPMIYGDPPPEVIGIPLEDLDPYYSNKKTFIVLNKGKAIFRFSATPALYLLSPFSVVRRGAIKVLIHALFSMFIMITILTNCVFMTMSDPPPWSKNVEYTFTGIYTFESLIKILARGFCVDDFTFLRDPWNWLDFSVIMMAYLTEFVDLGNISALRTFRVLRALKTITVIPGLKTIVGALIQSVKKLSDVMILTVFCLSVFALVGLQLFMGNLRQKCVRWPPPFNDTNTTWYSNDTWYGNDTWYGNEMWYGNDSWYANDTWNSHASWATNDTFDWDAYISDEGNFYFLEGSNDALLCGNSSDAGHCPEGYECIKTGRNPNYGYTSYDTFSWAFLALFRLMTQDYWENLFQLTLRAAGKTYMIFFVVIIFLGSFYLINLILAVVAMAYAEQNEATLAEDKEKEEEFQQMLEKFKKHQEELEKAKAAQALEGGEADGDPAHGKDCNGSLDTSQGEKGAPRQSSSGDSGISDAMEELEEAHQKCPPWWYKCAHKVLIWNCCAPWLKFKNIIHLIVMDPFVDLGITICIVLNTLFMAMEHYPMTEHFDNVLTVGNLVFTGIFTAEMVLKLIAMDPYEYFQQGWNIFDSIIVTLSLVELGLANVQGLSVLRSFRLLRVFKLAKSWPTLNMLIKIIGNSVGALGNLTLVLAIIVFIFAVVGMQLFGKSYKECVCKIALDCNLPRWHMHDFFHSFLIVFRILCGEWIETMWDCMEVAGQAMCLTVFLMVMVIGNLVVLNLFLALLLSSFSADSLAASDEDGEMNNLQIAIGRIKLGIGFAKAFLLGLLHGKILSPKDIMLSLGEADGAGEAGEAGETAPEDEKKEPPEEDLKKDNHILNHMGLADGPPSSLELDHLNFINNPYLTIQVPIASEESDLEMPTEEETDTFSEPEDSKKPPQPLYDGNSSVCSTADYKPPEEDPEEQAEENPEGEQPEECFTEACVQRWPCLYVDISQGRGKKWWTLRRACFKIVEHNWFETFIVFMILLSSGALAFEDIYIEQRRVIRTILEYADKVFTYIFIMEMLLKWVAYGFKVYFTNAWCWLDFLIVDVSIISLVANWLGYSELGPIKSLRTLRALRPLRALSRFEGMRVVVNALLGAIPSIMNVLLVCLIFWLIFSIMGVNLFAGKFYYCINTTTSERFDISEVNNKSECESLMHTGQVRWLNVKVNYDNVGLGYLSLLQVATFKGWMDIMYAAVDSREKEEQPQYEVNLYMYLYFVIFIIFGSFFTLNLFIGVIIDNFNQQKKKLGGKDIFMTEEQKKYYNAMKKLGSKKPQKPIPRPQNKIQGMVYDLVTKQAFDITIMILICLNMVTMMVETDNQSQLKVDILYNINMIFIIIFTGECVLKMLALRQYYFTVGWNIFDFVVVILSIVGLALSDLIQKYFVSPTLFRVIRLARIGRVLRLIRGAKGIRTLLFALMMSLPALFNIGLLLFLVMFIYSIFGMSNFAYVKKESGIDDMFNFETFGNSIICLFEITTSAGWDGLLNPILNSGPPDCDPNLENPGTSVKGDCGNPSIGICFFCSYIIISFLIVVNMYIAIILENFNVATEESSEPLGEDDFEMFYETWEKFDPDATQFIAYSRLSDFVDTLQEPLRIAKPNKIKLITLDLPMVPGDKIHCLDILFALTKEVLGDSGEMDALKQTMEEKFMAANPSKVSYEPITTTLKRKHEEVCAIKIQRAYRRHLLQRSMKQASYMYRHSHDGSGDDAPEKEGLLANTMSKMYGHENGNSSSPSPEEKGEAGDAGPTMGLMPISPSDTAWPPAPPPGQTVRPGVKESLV
Chain of Delta-type opioid receptor (Homo sapiens) (P41143 whole entry): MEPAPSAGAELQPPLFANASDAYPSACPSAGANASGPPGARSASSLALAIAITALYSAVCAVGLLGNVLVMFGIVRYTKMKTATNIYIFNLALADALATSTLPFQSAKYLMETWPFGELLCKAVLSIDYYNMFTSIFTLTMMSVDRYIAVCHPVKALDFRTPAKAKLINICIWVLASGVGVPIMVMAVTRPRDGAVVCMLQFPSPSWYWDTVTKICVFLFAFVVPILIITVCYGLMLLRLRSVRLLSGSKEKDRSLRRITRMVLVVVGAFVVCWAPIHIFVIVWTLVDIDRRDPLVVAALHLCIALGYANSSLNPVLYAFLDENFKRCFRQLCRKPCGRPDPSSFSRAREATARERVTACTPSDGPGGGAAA
Chain of Endothelin-1 receptor (Homo sapiens) (P25101 whole entry): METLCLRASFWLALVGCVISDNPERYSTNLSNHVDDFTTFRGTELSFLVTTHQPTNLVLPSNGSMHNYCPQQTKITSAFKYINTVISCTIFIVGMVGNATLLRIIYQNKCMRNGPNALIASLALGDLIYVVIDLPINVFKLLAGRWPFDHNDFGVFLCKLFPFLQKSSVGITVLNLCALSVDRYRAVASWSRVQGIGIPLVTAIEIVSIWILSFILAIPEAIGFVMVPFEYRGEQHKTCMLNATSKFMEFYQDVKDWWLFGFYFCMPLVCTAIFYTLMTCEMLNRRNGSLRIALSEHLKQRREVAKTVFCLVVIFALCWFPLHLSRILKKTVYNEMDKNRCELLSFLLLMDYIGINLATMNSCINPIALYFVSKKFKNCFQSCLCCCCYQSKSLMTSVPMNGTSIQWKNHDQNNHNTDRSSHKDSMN
Chain of Cytochrome P450 2D6 (P10635 whole entry): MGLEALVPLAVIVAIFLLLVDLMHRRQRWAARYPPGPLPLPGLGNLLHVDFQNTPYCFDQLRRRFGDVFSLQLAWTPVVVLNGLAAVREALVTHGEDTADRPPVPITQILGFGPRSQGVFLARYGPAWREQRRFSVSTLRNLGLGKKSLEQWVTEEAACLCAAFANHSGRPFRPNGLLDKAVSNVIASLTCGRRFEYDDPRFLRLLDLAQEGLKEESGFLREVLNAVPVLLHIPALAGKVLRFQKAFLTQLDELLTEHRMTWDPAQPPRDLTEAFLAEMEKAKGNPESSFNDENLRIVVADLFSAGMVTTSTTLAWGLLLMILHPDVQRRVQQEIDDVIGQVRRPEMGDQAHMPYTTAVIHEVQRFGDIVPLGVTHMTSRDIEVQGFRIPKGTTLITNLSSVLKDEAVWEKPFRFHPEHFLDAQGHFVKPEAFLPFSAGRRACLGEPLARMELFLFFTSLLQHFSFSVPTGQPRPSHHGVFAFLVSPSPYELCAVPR

N#Cc1cc(S(=O)(=O)Nc2ncns2)ccc1Oc1ccc(-c2cccc(C(F)(F)F)c2)cc1-c1ccnc(CNCCC2CCNCC2)c1
Vd [1]: 0.54 L/kg | inhibition [2]: 29% | IC50 [3]: 120 nM | Ki [3]: 68 nM | inhibition at 10 µM (monoamine oxidase): 16% | inhibition (Homo sapiens [4]): 21% | inhibition [5]: 29% | Activity [6]: 8% | IC50 [7]: < 0.03 nM | inhibition (Rattus norvegicus [8]): 5% | inhibition (Rattus norvegicus [9]): 40% | fraction unbound at 2 µM [10]: 0.003 | IC50 (Cytochrome P450 2D6): 8830 nM | inhibition [11]: 84% | logD [12]: 2.37 to 2.4 | inhibition [13]: 27% | inhibition [14]: 21% | hepatocyte CLint [15]: < 6 µL/min/1e6 cells | IC50 [16]: 2.52 to 3 nM | inhibition (Rattus norvegicus [17]): -1% | inhibition [18]: 36.1% | fraction unbound [19]: 0.00497 | IC50 [20]: 6440 to 11500 nM | inhibition [21]: -5% | inhibition [22]: 11% | CL renal at 1 h [23]: 0.0322 mL/min/kg | Activity [24]: -49% | inhibition [25]: 80% | IC50 [26]: 5.46 to 5.8 nM | fraction unbound [27]: 0.00275 | IC50 [28]: 1450 nM | clearance [29]: 39.8 mL/min/kg | inhibition (Homo sapiens [30]): 92% | inhibition [31]: 43% | inhibition [32]: 48% | inhibition [33]: 31% | microsomal CLint [34]: < 18.1 µL/min/mg
